pIC50, pKd: −log10 of the molar value. Active and inactive are the calls of the source. The calls are words filed in the database; no cut-off is given here.
Key:
Translocator protein [1] = target: T1, Translocator protein (Homo sapiens, UniProt P30536); assay: Displacement of [3H]-PK11195 from PBR after 1 hr by scintillation counting
MDA-MB-231 [2] = assay: Cellular uptake in human MDA-MB-231 cells at 0.1 uM by fluorescence spectroscopy; type: ADME, cell-based; settings: mda-mb-231, 0.1 µM
In short: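 MDA-MB-231 cells. Uptake measured by fluorescence spectroscopy with excitation at 412 nm and emission scanned from 550 to 750 nm (maximum at 678 nm). Conjugate uptake compared with and without the TSPO ligand PK 11195 analogue.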

MDA-MB-231 [3] = assay: Antitumor activity against human MDA-MB-231 cells xenografted in SCID mouse assessed as tumor free mouse at 5 umol/kg measured on day 60; type: functional
MDA-MB-231 [4] = assay: Drug level in human MDA-MB-231 cells xenografted in SCID mouse after 24 hrs by microPET analysis; type: functional, cell-based
In short: (§1)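 Scid mice bearing MDA-231 tumours given the 124I-labelled conjugate at 50 μCi (about 40 ng) per mouse. MicroPET coronal emission imaging at 24, 48, 72 and 96 h after injection, plus biodistribution with three mice per group. Mean with standard deviation.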

MDA-MB-231 [5] = assay: Drug level in human MDA-MB-231 cells xenografted in SCID mouse after 48 to 96 hrs by microPET analysis; type: functional, cell-based; settings: tested as the 124I-labelled form; in short: as §1
Blood = assay: Drug level in […] cells xenografted BALB/c mouse blood after 24 hrs by microPET analysis; type: ADME, cell-based; settings: in vivo
In short: (§2)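 Balb/c mice bearing EMT6 tumours given the 124I-labelled agent. Uptake in organs and tumour taken by biodistribution 24 h after injection, with microPET coronal emission imaging. Mean with standard deviation.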

Muscle tissue = assay: Drug level in […] cells xenografted BALB/c mouse muscle after 24 hrs by microPET analysis; type: ADME, cell-based; settings: in vivo; in short: as §2
Spleen = assay: Drug level in […] cells xenografted BALB/c mouse spleen after 24 hrs by microPET analysis; type: ADME, cell-based; settings: in vivo; in short: as §2
Kidney = assay: Drug level in […] cells xenografted BALB/c mouse kidney after 24 hrs by microPET analysis; type: ADME, cell-based; settings: in vivo; in short: as §2
Lung = assay: Drug level in […] cells xenografted BALB/c mouse lungs after 24 hrs by microPET analysis; type: ADME, cell-based; settings: in vivo; in short: as §2
Heart = assay: Drug level in […] cells xenografted BALB/c mouse heart after 24 hrs by microPET analysis; type: ADME, cell-based; settings: in vivo; in short: as §2
Liver = assay: Drug level in […] cells xenografted BALB/c mouse liver after 24 hrs by microPET analysis; type: ADME, cell-based; settings: in vivo; in short: as §2
[6] = Drug level in […] cells xenografted BALB/c mouse gut after 24 hrs by microPET analysis; type: ADME, cell-based; settings: in vivo; in short: as §2
Stomach = assay: Drug level in […] cells xenografted BALB/c mouse stomach after 24 hrs by microPET analysis; type: ADME, cell-based; settings: in vivo; in short: as §2
Brain = assay: Drug level in […] cells xenografted BALB/c mouse brain after 24 hrs by microPET analysis; type: ADME, cell-based; settings: in vivo; in short: as §2
Translocator protein [7] = target: T1, Translocator protein; assay: Binding affinity to PBR
[8] = Drug level in human U87 cells xenografted in BALB/c mouse after 24 hrs […]; type: ADME, cell-based, U-87MG ATCC; settings: in vivo, in the assay text read “nude mouse” for “BALB/c mouse”
In short: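 Nude mice bearing U87 tumours given the 124I-labelled agent. Tumour and organ uptake taken by biodistribution 24 h after injection. Mean with standard deviation.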

T1 sequence (P30536 whole entry): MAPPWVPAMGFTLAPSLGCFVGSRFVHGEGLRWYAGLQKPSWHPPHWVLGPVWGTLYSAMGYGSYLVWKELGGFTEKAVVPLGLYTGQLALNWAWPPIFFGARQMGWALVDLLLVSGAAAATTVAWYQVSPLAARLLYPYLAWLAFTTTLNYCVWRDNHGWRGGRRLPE

## C=Cc1c(C)c2cc3nc(c4c5[nH]c(cc6nc(cc1[nH]2)C(C)=C6CC)c(C)c5C(=O)C4)[C@@H](CCC(=O)NCCCCCCN)[C@@H]3C
Translocator protein [1]
  pIC50: 4.60
MDA-MB-231 [2]
  Drug uptake: Active
MDA-MB-231 [3]
  Activity: 0%

## CCCCCCOC(C)c1c(C)c2cc3nc(c4c5[nH]c(cc6nc(cc1[nH]2)C(C)=C6CC)c(C)c5C(=O)C4)[C@@H](CCC(=O)NCCCCCCNC(=O)c1cc2ccccc2c(-c2ccccc2I)n1)[C@@H]3C (stereo partly specified)
MDA-MB-231 [4]
  Drug uptake: Active
MDA-MB-231 [5]
  Drug uptake: Active

## C=Cc1c(C)c2cc3nc(c4c5[nH]c(cc6nc(cc1[nH]2)C(C)=C6CC)c(C)c5C(=O)C4)[C@@H](CCC(=O)NCCN)[C@@H]3C
Translocator protein [1]
  pIC50: 5.25

## CCC(C)N(C)C(=O)c1cc2ccccc2c(-c2ccccc2I)n1 (stereo unspecified)
Translocator protein [1]
  pIC50: 6.21
Blood
  Drug uptake: Not Active
Muscle tissue
  Drug uptake: Not Active
Spleen
  Drug uptake: Not Active
Kidney
  Drug uptake: Not Active
Lung
  Drug uptake: Not Active
Heart
  Drug uptake: Not Active
Liver
  Drug uptake: Not Active
[6]
  Drug uptake: Not Active
Stomach
  Drug uptake: Not Active
Brain
  Drug uptake: Not Active

## C=Cc1c(C)c2cc3nc(c4c5[nH]c(cc6nc(cc1[nH]2)C(C)=C6CC)c(C)c5C(=O)C4)[C@@H](CCC(=O)NCCNC(=O)c1cc2ccccc2c(-c2ccccc2I)n1)[C@@H]3C
Translocator protein [1]
  pIC50: 5.66

## C=Cc1c(C)c2cc3nc(c4c5[nH]c(cc6nc(cc1[nH]2)C(C)=C6CC)c(C)c5C(=O)C4)[C@@H](CCC(=O)NCCCCCCNC(=O)c1cc2ccccc2c(-c2ccccc2I)n1)[C@@H]3C
Translocator protein [1]
  pIC50: 6.51
MDA-MB-231 [2]
  Drug uptake: Active
Translocator protein [7]
  pKd: 7.40
MDA-MB-231 [3]
  Activity: 20%
MDA-MB-231 [4]
  Drug uptake: Active

## C=Cc1c(C)c2cc3nc(c4c5[nH]c(cc6nc(cc1[nH]2)C(C)=C6CC)c(C)c5C(=O)C4)[C@@H](CCC(=O)N(C)CCN(C)C(=O)c1cc2ccccc2c(-c2ccccc2I)n1)[C@@H]3C
Translocator protein [1]
  pIC50: 6.00

## C=Cc1c(C)c2cc3nc(c4c5[nH]c(cc6nc(cc1[nH]2)C(C)=C6CC)c(C)c5C(=O)C4)[C@@H](CCC(=O)N(C)CCCCCCN(C)C(=O)c1cc2ccccc2c(-c2ccccc2I)n1)[C@@H]3C
Translocator protein [1]
  pIC50: 6.68

## CCC(C)N(C)C(=O)c1cc2ccccc2c(-c2ccccc2[124I])n1 (stereo unspecified)
[8]
  Drug uptake: Not Active

Source: ChEMBL document CHEMBL1671831, “TSPO 18 kDa (PBR) Targeted Photosensitizers for Cancer Imaging (PET) and PDT” (ACS Med Chem Lett, 2011)
